Data set [1] in a line: Toxicity in BALB/c mouse infected with Trypanosoma cruzi MHOM/Pe/2011/Arequipa;DTU 5 bloodstream trypomastigote assessed as decrease in serum creatine kinase muscle to brain ratio level in acute phase at 20 mg/kg/day, po administered for 5 consecutive days starting from day 8 post infection and measured at day 14 post infection by biochemical analysis relative to control. Format: organism-based. Conditions: in vivo. The arrangement: scale not given: the % may be the effect or the level left. Summed up:
(§1)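 Female BALB/c mice (10–12 weeks, 14–20 g; groups of three) were infected i.p. with 5 × 10^5 Arequipa bloodstream trypomastigotes. Dosing was oral at 20 mg/kg/day for 5 days, from day 8 pi (acute) or day 70 pi (chronic), as a 2 mg/ml suspension in 5% DMSO/0.5% HPMC; controls received vehicle. Cyclophosphamide 200 mg/kg i.p. was given at day 80 pi. Serum was collected 2 days post-treatment and at necropsy by cardiac puncture and compared with infected untreated controls.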

Data set [2] is described as follows: Toxicity in BALB/c mouse infected with Trypanosoma cruzi MHOM/Pe/2011/Arequipa;DTU 5 bloodstream trypomastigote assessed as decrease in serum lactate dehydrogenase level in chronic phase at 20 mg/kg/day, po administered for 5 consecutive days starting from day 70 post infection and measured at day 76 post infection relative to control. Format: organism-based. The arrangement: scale not given: the % may be the effect or the level left. As to conditions: in vivo. Summed up:
as §1

Data set [3] relates to Trypanosoma cruzi. Kind of data set: Antitrypanosomal activity against Trypanosoma cruzi MHOM/Pe/2011/Arequipa;DTU 5 bloodstream trypomastigotes infected in BALB/c mouse assessed as reduction in serum Ig-G level in chronic phase at 20 mg/kg/day, po administered for 5 consecutive days starting from day 70 post infection followed by cyclophosphamide induced immunosuppression on day 80 post infection and measured at day 100 post infection by ELISA. The format is functional, organism-based. Summed up: (§2)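 Sera came from infected BALB/c mice (three per group) dosed orally at 20 mg/kg/day for 5 days. Sampling points: 2 days after treatment, the day before immunosuppression (acute only) and necropsy day. Anti-T. cruzi IgG was measured by indirect ELISA using parasite Fe-SOD as antigen, read as OD at 492 nm.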
Background: In an ELISA, binding on a coated surface is turned into a signal by an enzyme label.

Data set [4] deals with Trypanosoma cruzi. Kind of data set: Antitrypanosomal activity against Trypanosoma cruzi MHOM/Pe/2011/Arequipa;DTU 5 epimastigote assessed as inhibition of DNA and RNA levels at IC50 measured after 72 hrs by acridine orange staining based flow cytometry relative to control. The format is functional. The arrangement: scale not given: the % may be the effect or the level left. Summed up: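 They were stained with rhodamine 123 or acridine orange and analysed by flow cytometry. Index of variation = (TM−CM)/CM, from median fluorescence of treated (TM) and untreated (CM) parasites.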

Data set [5] can be described thus: Toxicity in BALB/c mouse infected with Trypanosoma cruzi MHOM/Pe/2011/Arequipa;DTU 5 bloodstream trypomastigote assessed as change in serum alanine aminotransferase level in chronic phase at 20 mg/kg/day, po administered for 5 consecutive days starting from day 70 post infection measured on day 100 post infection relative to control. As to conditions: in vivo. Format: organism-based. Summed up: as §1

Data set [6] deals with Trypanosoma cruzi. Put plainly: Antitrypanosomal activity against Trypanosoma cruzi TINF/CH/1956/Tulahuen;DTU 6 amastigote forms measured after 72 hrs by Giemsa staining based assay. The format is functional, organism-based. As to conditions: TINF/CH/1956/Tulahuen;DTU 6, 72 h. In a few lines:
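Vero cells (1 × 10^4/well, on coverslips) left to adhere 24 h at 37 °C, 5% CO2, then infected with trypomastigotes at MOI 10:1 for 24 h. Free parasites were removed by three PBS washes. Compounds at 3.1, 6.25, 12.5, 25 and 50 µM were incubated 72 h, and amastigotes were counted after Giemsa staining. Triplicates, two separate experiments; IC50 by nonlinear regression.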

In data set [7] the test system is Trypanosoma cruzi. Kind of data set: Antitrypanosomal activity against Trypanosoma cruzi MHOM/Pe/2011/Arequipa;DTU 5 epimastigotes measured after 72 hrs by Neubauer hemocytometer. The format is functional, organism-based. Conditions: MHOM/Pe/2011/Arequipa;DTU 5, 72 h.
Data set [8] relates to Trypanosoma cruzi. Kind of data set: Antitrypanosomal activity against Trypanosoma cruzi MHOM/Pe/2011/Arequipa;DTU 5 epimastigote assessed as effect on glycerol excretion at IC50 after 72 hrs by H NMR method relative to control. Format: functional, organism-based. Summed up: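 Cells were spun at 800 × g for 10 min and culture supernatants analysed by 1H NMR. Catabolite peaks were expressed as % variation versus untreated parasites.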

The nature of data set [9]: Selectivity index, ratio of IC50 for African green monkey Vero cells to IC50 for Trypanosoma cruzi IRHOD/CO/2008/SN3;DTU 1 trypomastigote forms. Conditions: read-out: Selectivity Index. Format: toxicity. In a few lines: (§3)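 Bloodstream trypomastigotes were taken from BALB/c mice by cardiac puncture and diluted in RPMI with 10% FBS at 2 × 10^6/mL. They were incubated with 3.1–50.0 µM for 24 h at 37 °C in 5% CO2 and counted in a Neubauer chamber. Triplicate, at least three experiments; nonlinear regression.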

Data set [10] deals with Trypanosoma cruzi. Put plainly: Antitrypanosomal activity against Trypanosoma cruzi MHOM/Pe/2011/Arequipa;DTU 5 bloodstream trypomastigote infected in BALB/c mouse assessed as parasitemia reactivation in chronic phase at 20 mg/kg/day, po administered for 5 consecutive days starting from day 70 post infection followed by cyclophosphamide induced immunosuppression on day 80 post infection by Neubauer chamber relative to control. The format is functional. Summed up: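 Female BALB/c mice (three per group) were infected i.p. with 5 × 10^5 Arequipa bloodstream trypomastigotes and treated orally at 20 mg/kg/day for 5 days (vehicle 5% DMSO/0.5% HPMC). Once parasitemia was undetectable (day 80 pi), cyclophosphamide 200 mg/kg was given i.p. Bloodstream parasites were then counted to give % reactivation versus untreated controls.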

The nature of data set [11]: Selectivity index, ratio of IC50 for African green monkey Vero cells to IC50 for Trypanosoma cruzi TINF/CH/1956/Tulahuen;DTU 6. The format is toxicity. As to conditions: read-out: Selectivity Index. Summed up: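 SI = Vero IC50 / epimastigote IC50. Vero cells were grown in RPMI-1640 with 10% FBS, seeded at 0.8 × 10^4 cells/well, exposed to 10.0–200.0 µM for 72 h, then given MTT for 4 h. Epimastigotes were grown in MTL with 10% FBS at 28 °C, 5 × 10^5/mL, exposed to 6.3–50 µM for 48 h, then resazurin for 24 h (570/600 nm). IC50s came from nonlinear regression.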

Data set [12] can be described thus: Selectivity index, ratio of IC50 for African green monkey Vero cells to IC50 for Trypanosoma cruzi TINF/CH/1956/Tulahuen;DTU 6 trypomastigote forms. The format is toxicity. As to conditions: read-out: Selectivity Index. Summed up: as §3
Data set [13] is described as follows: Selectivity index, ratio of IC50 for African green monkey Vero cells to IC50 for Trypanosoma cruzi MHOM/Pe/2011/Arequipa; DTU 5 trypomastigote forms. The format is toxicity. As to conditions: read-out: Selectivity Index. Summed up: as §3
Data set [14] is described as follows: Selectivity index, ratio of IC50 for African green monkey Vero cells to IC50 for Trypanosoma cruzi MHOM/Pe/2011/Arequipa; DTU 5 amastigote forms. Format: toxicity. As to conditions: read-out: Selectivity Index. In a few lines:
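Vero cells (1 × 10^4/well) were infected with trypomastigotes at MOI 10:1 for 24 h and washed with PBS. They were then exposed to 3.1–50 µM for 72 h at 37 °C in 5% CO2, and amastigotes were counted after Giemsa staining. Triplicates in two determinations; nonlinear regression.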

For data set [15], the system named is Trypanosoma cruzi. Kind of data set: Antitrypanosomal activity against Trypanosoma cruzi MHOM/Pe/2011/Arequipa;DTU 5 bloodstream trypomastigotes infected in BALB/c mouse assessed as reduction in serum Ig-G level in acute phase at 20 mg/kg/day, po administered for 5 consecutive days starting from day 8 post infection followed by cyclophosphamide induced immunosuppression on day 80 post infection and measured at day 100 post infection by ELISA. Format: functional, organism-based. Summed up:
as §2

Structures are written as SMILES. Activity calls are given as the source filed them. No cut-off for these calls is given here. Bounds are passed on as bounds.

For `O=C(CCN1CCN(c2ccc(C(F)(F)F)cc2)CC1)c1ccc(O)cc1`, the Activity result in [1] is “<= 30%”; in data set [2], “<= 20%”; with Trypanosoma cruzi [4] it was -4.2%; in data set [5], more than 10%; in the data set with Trypanosoma cruzi [10], 30%. Further, the result in the data set with Trypanosoma cruzi [3], in the data set on Trypanosoma cruzi [8] and in the data set with Trypanosoma cruzi [15] was Active. Further, the IC50 is 3.9 µM in the data set with Trypanosoma cruzi [6] and 22.7 µM in the data set with Trypanosoma cruzi [7]. For the same molecule, the selectivity ratio in data set [9] worked out at 51; in data set [11], 7.2; in [12], 45.7; in [13], 123; in data set [14] it was 17.4.

As to `O=C(Cn1ccnc1[N+](=O)[O-])NCc1ccccc1` [BENZNIDAZOLE], the Activity result was “<= 30%” in data set [1]; “<= 10%” in data set [2]; -4.7% with Trypanosoma cruzi [4]; more than 10% in [5]; 40% in the data set with Trypanosoma cruzi [10]. Besides, the outcome in the data set on Trypanosoma cruzi [3], with Trypanosoma cruzi [8] and with Trypanosoma cruzi [15] was Active. Besides, the values for the IC50 with Trypanosoma cruzi [6] and with Trypanosoma cruzi [7] were 3.9 µM and 26.2 µM, respectively. Further, the selectivity ratio in data set [9] is more than 6; in data set [11], more than 7.9; in data set [12], more than 29.9; in data set [13], more than 32.5; in [14] it was more than 67.2.

Consider `O=C(CCN1CCN(c2ccc(Cl)cc2)CC1)c1ccc(O)cc1`, for which the Activity result in [1] is given as “<= 30%”; in [2] it was “<= 10%”; with Trypanosoma cruzi [4], -5.1%; in data set [5], more than 10%; in the data set on Trypanosoma cruzi [10] it was 20%. Further, the outcome in the data set on Trypanosoma cruzi [3], in the data set with Trypanosoma cruzi [8] and in the data set on Trypanosoma cruzi [15] was Active. In addition, the IC50 with Trypanosoma cruzi [6] is 3 µM; in the data set with Trypanosoma cruzi [7], 18.6 µM. For the same molecule, the selectivity ratio in [9] was found to be 50.9; in data set [11], 9.8; in [12], 49.6; in [13], 141; in [14], 20.4.

Usually IC50 stands for the concentration that inhibits the measured activity by half.

Source of the values: ChEMBL document CHEMBL4402517, “Rational modification of Mannich base-type derivatives as novel antichagasic compounds: Synthesis, in vitro and in vivo evaluation” (Bioorg Med Chem, 2019).
